{"source": "ChEMBL document CHEMBL4033780", "about": "“Lipidated Brartemicin Analogues Are Potent Th1-Stimulating Vaccine Adjuvants” (J Med Chem, 2018)", "key": {"[1]": {"species_on_record": "Mus musculus", "assay": "Adjuvant activity in immunized C57BL/6 mouse assessed as increase in antigen specific IFNgamma production in spelnocytes at 0.3 umol treated with ovalbumin for 7 days followed by stimulation with OVA for 7 days and restimulation with OVA measured 24 to 48 hrs post OVA challenge", "type": "functional, cell-based", "how_it_was_run": "(§1)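 C57BL/6 mice (8–12 wk) given s.c. oil-in-water emulsion (mineral oil/Tween-80/PBS 9:1:90) holding OVA 200 μg ± adjuvant 0.3 μmol; controls were OVA alone or no OVA. Footpad challenge with OVA 100 μg on day 7, spleens taken day 14. Splenocytes restimulated with OVA 10, 30 or 100 μg/mL. Cell number read at 450 nm after 3 h with a count reagent; IFN-γ and IL-17 measured by ELISA.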"}, "[2]": {"target": "T1, C-type lectin domain family 4 member E (Mus musculus) (UniProt Q9R0Q8)", "T1 sequence (whole entry)": "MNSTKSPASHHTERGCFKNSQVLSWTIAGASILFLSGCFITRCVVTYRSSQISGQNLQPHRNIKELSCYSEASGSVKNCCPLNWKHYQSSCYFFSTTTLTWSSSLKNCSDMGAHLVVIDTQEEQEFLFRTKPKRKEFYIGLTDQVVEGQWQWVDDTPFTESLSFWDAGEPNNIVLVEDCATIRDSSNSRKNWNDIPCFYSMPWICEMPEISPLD", "assay": "Agonist activity at mincle in wild type C57BL/6 mouse GM-CSF derived BMDM assessed as increase in IL-6 release at 0.1 to 1 nmol after 24 hrs by sandwich ELISA", "how_it_was_run": "(§2)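 Wild-type or Mincle−/− C57BL/6 bone marrow was cultured 8 days with GM-CSF 50 ng/mL in complete RPMI. Macrophages were detached with Acutase and seeded on ligand-coated plates (0.1 or 1 nmol/well); LPS 100 ng/mL was used as comparator. Supernatant was taken at 24 h and TNF, IL-6, IL-1β and MIP-2 measured by sandwich ELISA. Representative of three experiments in triplicate (±SD).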"}, "[3]": {"target": "T1, C-type lectin domain family 4 member E (Mus musculus)", "assay": "Agonist activity at mincle in wild type C57BL/6 mouse GM-CSF derived BMDM assessed as increase in IL-1beta release at 0.1 to 1 nmol after 24 hrs by sandwich ELISA", "how_it_was_run": "as §2"}, "[4]": {"target": "T1, C-type lectin domain family 4 member E (Mus musculus)", "assay": "Agonist activity at mincle in wild type C57BL/6 mouse GM-CSF derived BMDM assessed as increase in MIP2 release at 0.1 to 1 nmol after 24 hrs by sandwich ELISA", "how_it_was_run": "as §2"}, "[5]": {"tested_on": "Th17", "assay": "Immunostimulatory activity in OT-2 TCR transgenic mouse CD4+ Th17 cells co-cultured with C57BL/6 mouse BMDM assessed as increase in ovalbumin-specific IL-17 release at 0.1 nmol after 48 hrs by ELISA", "type": "functional, cell-based", "how_it_was_run": "(§3)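 OT-II CD4+ T cells (1×10^5) were cocultured with GM-CSF bone-marrow cells (1×10^4) on wells coated with glycolipid 0.1 nmol/well or isopropanol only, with OVA323–339 peptide at 0, 0.1 or 1 μM. Supernatant was collected after 48 h and IFN-γ and IL-17 measured by ELISA. Representative of two experiments in triplicate (±SD).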"}, "[6]": {"target": "T2, C-type lectin domain family 4 member E (Homo sapiens) (UniProt Q9ULY5)", "T2 sequence (whole entry)": "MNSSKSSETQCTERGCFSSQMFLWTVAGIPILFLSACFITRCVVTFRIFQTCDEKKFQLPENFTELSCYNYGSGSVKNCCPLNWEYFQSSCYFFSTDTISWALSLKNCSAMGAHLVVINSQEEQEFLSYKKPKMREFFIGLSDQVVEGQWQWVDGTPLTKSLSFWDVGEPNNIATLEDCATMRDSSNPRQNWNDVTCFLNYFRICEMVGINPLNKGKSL", "assay": "Binding affinity to recombinant human mincle extracellular domain fused with human IgG Fc expressed in HEK293T cells at 0.1 nmol by ELISA", "type": "cell-based", "conditions": "HEK-293T"}, "[7]": {"tested_on": "BMDM", "assay": "Immunostimulatory activity in mincle-/- C57BL/6 mouse GM-CSF derived BMDM assessed as increase in TNF release at […] after 24 hrs by sandwich ELISA method", "type": "functional, cell-based", "how_it_was_run": "as §2"}, "[8]": {"tested_on": "BMDM", "assay": "Immunostimulatory activity in mincle-/- C57BL/6 mouse GM-CSF derived BMDM assessed as increase in MIP2 release at […] after 24 hrs by sandwich ELISA method", "type": "functional, cell-based", "how_it_was_run": "as §2"}, "[9]": {"tested_on": "BMDM", "assay": "Immunostimulatory activity in mincle-/- C57BL/6 mouse GM-CSF derived BMDM assessed as increase in IL-1beta release at […] after 24 hrs by sandwich ELISA method", "type": "functional, cell-based", "how_it_was_run": "as §2"}, "[10]": {"tested_on": "T3, C-type lectin domain family 4 member E (Homo sapiens), Q9ULY5 [R183A]", "T3 sequence (whole entry)": "T2 sequence (whole entry) with R183A", "assay": "Agonist activity at human mincle R183A mutant expressed in NFAT-GFP reporter cells up to 3000 pmol after 18 hrs by flow cytometric analysis", "type": "cell-based", "how_it_was_run": "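The hMincle R183A mutant, made by site-directed mutagenesis, was retrovirally introduced into 2B4 NFAT-GFP cells expressing FcRγ only. Cells were stimulated on plates coated with increasing ligand amounts for 18 h, and NFAT-GFP was read by flow cytometry. Mean of two independent experiments in duplicate (±SEM).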"}, "[11]": {"tested_on": "Th1", "assay": "Immunostimulatory activity in OT-2 TCR transgenic mouse CD4+ Th1 cells co-cultured with C57BL/6 mouse BMDM assessed as increase in IFNgamma release at 0.1 nmol after 48 hrs by ELISA", "type": "functional, cell-based", "how_it_was_run": "as §3"}, "[12]": {"species_on_record": "Mus musculus", "assay": "Adjuvant activity in immunized C57BL/6 mouse assessed as increase in OVA-specific IgG2b production in serum at 0.3 umol treated with ovalbumin for 7 days followed by stimulation with OVA for 7 days and restimulation with OVA measured 24 to 48 hrs post OVA challenge", "type": "functional"}, "[13]": {"species_on_record": "Mus musculus", "assay": "Adjuvant activity in immunized C57BL/6 mouse assessed as increase in OVA-specific IgG1 production in serum at 0.3 umol treated with ovalbumin for 7 days followed by stimulation with OVA for 7 days and restimulation with OVA measured 24 to 48 hrs post OVA challenge relative to control", "type": "functional", "how_it_was_run": "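Sera were taken on days 0, 7 and 14 from C57BL/6 mice sensitized s.c. with emulsion containing OVA 200 μg ± adjuvant 0.3 μmol and footpad-challenged with OVA on day 7. OVA-specific IgG, IgG1, IgG2b and IgG2c were measured by ELISA with HRP-coupled anti-mouse secondaries. EC50 was taken from absorbance at 450 nm plotted against log serum concentration.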"}, "[14]": {"species_on_record": "Mus musculus", "assay": "Adjuvant activity in immunized C57BL/6 mouse assessed as increase in OVA-specific IgG2c production in serum at 0.3 umol treated with ovalbumin for 7 days followed by stimulation with OVA for 7 days and restimulation with OVA measured 24 to 48 hrs post OVA challenge relative to control", "type": "functional"}, "[15]": {"species_on_record": "Mus musculus", "assay": "Adjuvant activity in immunized C57BL/6 mouse assessed as increase in splenocyte number at 0.3 umol treated with ovalbumin for 7 days followed by stimulation with OVA for 7 days and restimulation with OVA measured 24 to 48 hrs post OVA challenge", "type": "functional", "how_it_was_run": "as §1"}}, "note": "Substitutions are numbered along the chain they refer to. Calls of active or inactive are those of the source. No cut-off for these calls is given here."}
{"smiles": "CCCCCCCCCCCCCCCCCCOc1ccc(C(=O)OC[C@H]2O[C@H](O[C@H]3O[C@H](COC(=O)c4ccc(OCCCCCCCCCCCCCCCCCC)cc4O)[C@@H](O)[C@H](O)[C@H]3O)[C@H](O)[C@@H](O)[C@@H]2O)c(O)c1", "values": [{"measurement": "Activity", "setting": "[1]", "result": "Active"}, {"measurement": "Activity", "setting": "[2]", "result": "Active"}, {"measurement": "Activity", "setting": "[3]", "result": "Active"}, {"measurement": "Activity", "setting": "[4]", "result": "Active"}, {"measurement": "Activity", "setting": "[5]", "result": "Active"}, {"measurement": "Activity", "setting": "[6]", "result": "Active"}, {"measurement": "Activity", "setting": "[7]", "result": "inactive"}, {"measurement": "Activity", "setting": "[8]", "result": "inactive"}, {"measurement": "Activity", "setting": "[9]", "result": "inactive"}, {"measurement": "Activity", "setting": "[10]", "result": "inactive"}, {"measurement": "Activity", "setting": "[11]", "result": "inactive"}, {"measurement": "Activity", "setting": "[12]", "result": "Active"}, {"measurement": "fold change (FC)", "setting": "[13]", "result": 2}, {"measurement": "fold change (FC)", "setting": "[14]", "result": 3}, {"measurement": "Activity", "setting": "[15]", "result": "Active"}]}
